IC50 and selectivity ratio data for 33 compounds are collected here from ChEMBL document CHEMBL1128512, “Keto/enol epoxy steroids as HIV-1 Tat inhibitors: structure-activity relationships and pharmacophore localization” (J Med Chem, 1995).

The test system of series [1] is Human immunodeficiency virus 1. Kind of series: Inhibition of HIV replication in H9 cells. Format: functional, organism-based. The note with it: Human immunodeficiency virus 1, H9. A digest of the protocol:
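H9 cells (RPMI 1640 + 10% IFCS) infected with HIV-1 IIIB at three virus concentrations (0.5 log10 dilutions; most dilute ~5-10 infectious units/well), seeded 2×10^4 cells/well. 3-5 compound concentrations, 0.5% DMSO final, quadruplicate, 5 days at 37 °C, 5% CO2; media and compound renewed day 3. Day-5 supernatant p24 ELISA; IC50 for ≥2 viral doses, 3-5 assays, mean of n.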

A short description of series [2]: Therapeutic index, measured by whole cell assay. Particulars: read-out: Therapeutic index. A digest of the protocol: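 Ratio of cytotoxicity IC50 to HIV replication IC50 in H9 cells; cut-off of 3 counts as positive. Toxicity: uninfected H9 at 2×10^4 cells/well, 3-5 compound concentrations in quadruplicate, 5 days at 37 °C, 5% CO2, media and compound renewed day 3, viable cells counted by trypan blue exclusion. Antiviral IC50 from HIV-1 IIIB p24 ELISA at day 5.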

Series [3] has as its system SW480. Kind of series: The compound was tested for inhibition of HIV-1 replication in SW480 cells using HIV tat assay; Not active at 37 mM. Format: functional, cell-based, Homo sapiens. In a few lines:
(§1)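 SW480 colon carcinoma cells at 70-80% confluence, calcium phosphate co-transfected with HIV-1 LTR-CAT (pBennCAT) plus pSV2tat, total DNA adjusted with salmon sperm DNA. Compound (from DMSO stock diluted 100-fold in DMEM + 10% IFCS) added 5 h post-transfection, duplicate wells, 48 h at 37 °C. CAT activity read with [14C]chloramphenicol, 2 h. Selectivity check against SV40-promoter CAT. IC50 from logit dose-response curves, 3-5 experiments, 95% confidence limits.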

Series [4] has as its system SW480. Kind of series: The compound was tested for inhibition of HIV-1 replication in SW480 cells using HIV tat assay; Not active at 123 mM. Format: functional, cell-based, Homo sapiens. A digest of the protocol:
as §1

The subject of series [5] is SW480. Kind of series: The compound was tested for inhibition of HIV-1 replication in SW480 cells using HIV tat assay; Not active at 100 mM. Format: functional, cell-based, Homo sapiens. A digest of the protocol: as §1
For series [6], the system named is SW480. Kind of series: The compound was tested for inhibition of HIV-1 replication in SW480 cells using HIV tat assay; Not active at 80 mM. Format: functional, cell-based, Homo sapiens.
Series [7] concerns SW480. Kind of series: The compound was tested for inhibition of HIV-1 replication in SW480 cells using HIV tat assay; Not active at […]. Format: functional, cell-based, Homo sapiens.
In series [8] the test system is SW480. Kind of series: The compound was tested for inhibition of HIV-1 replication in SW480 cells using HIV tat assay; Not active. Format: functional, cell-based, Homo sapiens.
The subject of series [9] is SW480. The series can be described thus: The compound was tested for inhibition of HIV-1 replication in SW480 cells using HIV tat assay; Not active at 90 mM. The format is functional, cell-based, Homo sapiens.
Series [10] concerns SW480. The series can be described thus: The compound was tested for inhibition of HIV-1 replication in SW480 cells using HIV tat assay; Not active at 32 mM. Format: functional, cell-based, Homo sapiens. A digest of the protocol:
as §1

As a reminder, the IC50 is the point on the concentration scale where inhibition reaches its midpoint. A low value points to greater potency. `C[C@@]12CCCC[C@@]1(O)[C@@H](Cl)C(=O)C(C(N)=O)C2` (some centres not stated): in series [1], the IC50 is 9300 nM. In addition, in [2], the selectivity ratio is 2. Consider `C[C@@]12CCCC[C@]13O[C@@H]3C(=O)C(C(N)=O)C2` (some centres not stated), for which the half-maximal inhibitory concentration (IC50) in [1] came to 6400 nM. For the same compound, the selectivity ratio in series [2] turned out to be 4.1.

`COc1ccc(NC(=O)C2CC(C)(C)C3OC3C2=O)cc1` (configuration not stated) registered a half-maximal inhibitory concentration (IC50) in series [1] of 5200 nM. In series [2], the selectivity ratio was found to be 1.2.

Turning to `COc1ccc(NC(=O)C2CC(C)(C)C=CC2=O)cc1` (configuration not stated), the IC50 entry in the series on SW480 [3] was “Not Active”. In the case of `CC1(C)C=CC(=O)C(C(=O)Nc2ccccc2)C1` (configuration not stated), the 50% inhibitory concentration (IC50) result with SW480 [4] was “Not Active”. On to `C[C@@]12CCCCC1=CC(=O)C(C(=O)Nc1ccccc1)C2` (some centres not stated), for which the IC50 result with SW480 [5] is “Not Active”. For the compound `C[C@@]12CCCC[C@]13O[C@@H]3C(=O)C(C(=O)Nc1ccccc1)C2` (some centres not stated), the IC50 in series [1] stood at 2100 nM. Moreover, in [2], the selectivity ratio was found to be 3.8. In the same order, the values of `C[C@@]12CCCC[C@]13O[C@@H]3C(=O)C(C#N)C2` (some centres not stated) are 11000 nM and 3. `CC1(C)CC(C(=O)Nc2c(Cl)cccc2Cl)C(=O)C2OC21` (configuration not stated) gave a concentration for half-maximal inhibition (IC50) in series [1] of 2700 nM. Moreover, in series [2], the selectivity ratio is 2.3.

Compound `COc1ccc(NC(=O)C2C[C@]3(C)CCCC[C@]34O[C@@H]4C2=O)cc1` (some centres not stated) had an IC50 in series [1] of 8500 nM. The selectivity ratio in series [2] was determined as 1.3. In the case of `CC(=O)O[C@H]1CCC2C3CCC4=CC(=O)C(C(N)=O)C[C@]4(C)C3CC[C@@]21C` (some centres not stated), in the series on SW480 [6], the IC50 result is reported as “Not Active”. `C[C@]12CCC3C(CC[C@@]45O[C@@H]4C(=O)C(S(C)(=O)=O)C[C@]35C)C1CC[C@@H]2O` (some centres not stated): in [1], the IC50 amounted to 1400 nM. Moreover, in [2], the selectivity ratio was determined as 3.9.

For the compound `COC(=O)C1C[C@]2(C)[C@H]3CC[C@]4(C)[C@@H](O)CC[C@H]4[C@@H]3CC[C@]23O[C@@H]3C1=O` (some centres not stated), inhibition in series [1] was half-maximal at 2400 nM (IC50). Further, the selectivity ratio in [2] was determined as 4.5. Take `C[C@]12CC[C@H]3[C@@H](CC[C@@]45O[C@@H]4C(=O)C(C(N)=O)C[C@]35C)[C@@H]1CC[C@@H]2O` (some centres not stated): the midpoint of inhibition in [1], the IC50, lay at 1200 nM. For the same compound, the selectivity ratio in series [2] was 6.5.

`CC(=O)O[C@H]1CC[C@H]2[C@@H]3CCC4CC(=O)C(C(N)=O)C[C@]4(C)[C@H]3CC[C@]12C` (some centres not stated): the IC50 entry with SW480 [6] is on record as “Not Active”. Consider `C[C@]12CC[C@H]3[C@@H](CC[C@@]45O[C@@H]4C(=O)C(S(=O)(=O)c4ccccc4)C[C@]35C)[C@@H]1CC[C@@H]2O` (some centres not stated), for which, in series [1], the half-inhibitory concentration (IC50) was 1600 nM. In addition, the selectivity ratio in [2] amounted to 2.6. Take `C[C@]12CC[C@H]3[C@@H](CC[C@]45O[C@H]4C(=O)CC[C@]35C)[C@@H]1CC[C@@H]2O`: the IC50 result in the series with SW480 [7] is recorded as “Not Active”. `COC(=O)C1C[C@]2(C)[C@H]3CC[C@]4(C)[C@@H](OC(C)=O)CC[C@H]4[C@@H]3CC[C@]23O[C@@H]3C1=O` (some centres not stated) yielded an IC50 in [1] of 1400 nM. Moreover, the selectivity ratio in series [2] came to 3.1.

For the compound `CC(=O)O[C@H]1CC[C@H]2[C@@H]3CC[C@@]45O[C@@H]4C(=O)C(C(N)=O)C[C@]5(C)[C@H]3CC[C@]12C` (some centres not stated), the IC50 in [1] stood at 2400 nM. In series [2], the selectivity ratio was determined as 1.6. For `CC(=O)O[C@H]1CC[C@H]2[C@@H]3CC[C@@]45O[C@@H]4[C@@H](O)[C@@H](C(N)=O)C[C@]5(C)[C@H]3CC[C@]12C`, the IC50 result in the series on SW480 [6] was “Not Active”. `CC(=O)O[C@H]1CC[C@H]2[C@@H]3CC[C@@]45O[C@@H]4C(=O)C(S(C)(=O)=O)C[C@]5(C)[C@H]3CC[C@]12C` (some centres not stated) displayed an IC50 in series [1] of 300 nM. In addition, the selectivity ratio in series [2] amounted to 4.3. As to `C[C@]12CC[C@H]3[C@@H](CC[C@@]45O[C@@H]4[C@H](O)[C@H](C(N)=O)C[C@]35C)[C@@H]1CC[C@@H]2O`, the IC50 result with SW480 [8] is reported as “Not Active”. In the case of `C[C@]12CC[C@H]3[C@@H](CCC4CC(=O)C(C(N)=O)C[C@@]43C)[C@@H]1CC[C@@H]2O` (some centres not stated), the IC50 entry in the series on SW480 [9] was “Not Active”. For `CC(=O)O[C@H]1CC[C@H]2[C@@H]3CC[C@@]45O[C@@H]4[C@H](O)[C@H](C(N)=O)C[C@]5(C)[C@H]3CC[C@]12C`, the IC50 entry with SW480 [6] is “Not Active”. Regarding `C[C@]12CCCC[C@@]13O[C@H]3C(=O)C(C(N)=O)C2` (some centres not stated), 10300 nM corresponded to half-maximal inhibition in [1] (IC50). For the same compound, in series [2], the selectivity ratio worked out at 2.6.

With `C[C@@]12CCCC[C@@]1(O)[C@@H](Cl)C(=O)C(C(=O)Nc1ccccc1)C2` (some centres not stated), inhibition in [1] was half-maximal at 3300 nM (IC50). Besides, the selectivity ratio in series [2] was 1.9. `CC1(C)C=CC(=O)C(C(=O)Nc2c(Cl)cccc2Cl)C1` (configuration not stated): the IC50 result in the series on SW480 [10] is “Not Active”. Regarding `C[C@]12CC(C(N)=O)C(=O)C=C1CCC1C2CC[C@@]2(C)C1CC[C@@H]2O` (some centres not stated), in the series on SW480 [9], the IC50 entry is on record as “Not Active”. As for `CC1(C)CC(C(=O)Nc2ccccc2)C(=O)C2OC21` (configuration not stated), the concentration for half-maximal inhibition (IC50) in series [1] came to 4300 nM. Moreover, the selectivity ratio in [2] amounted to 1.4. For `COc1ccc(NC(=O)C2C[C@]3(C)CCCC[C@@]3(O)[C@@H](Cl)C2=O)cc1` (some centres not stated), in that order: 3300 nM and 4.2. In the same order, the values of `C[C@]12CCCC[C@@]13O[C@H]3C(=O)C(C#N)C2` (some centres not stated) are 25900 nM and 3.8. Consider `COc1ccc(NC(=O)C2C[C@]3(C)CCCCC3CC2=O)cc1` (some centres not stated), for which the IC50 result in the series with SW480 [5] was “Not Active”. As to `O=C1CN=C(c2ccc[nH]2)c2cc(Cl)ccc2N1`, 600 nM corresponded to half-maximal inhibition in series [1] (IC50).
